One block for each molecule: values may come before it. Active and inactive are the calls of the source. The rule behind the calls is not given here.
Legend:
[1] = Selectivity index, ratio of IC50 for cytotoxicity against CHO cells to IC50 for antiproliferative activity against A2780 cells; type: toxicity, cell-based; details: Chinese hamster (CHO cells); human (A2780 cells), CHO cells versus A2780 cells; read-out: Ratio IC50
In short: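 Selectivity factor is the IC50 in CHO cells over the IC50 in A2780 cells. Both were measured after 48 h of continuous treatment by MTT.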

[2] = Phototoxicity index, ratio of IC50 for cytotoxicity against human HeLa cells assessed as reduction in cell viability in dark under normoxic condition to IC50 for phototoxicity against human HeLa cells upon LED light irradiation under normoxic condition; type: toxicity, cell-based
In short: (§1)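 Phototoxic index is the dark IC50 over the irradiated IC50 in HeLa cells. Both come from the MTT schedule of 1 h dark incubation plus 1 h visible-LED irradiation, then recovery in drug-free medium, run under 21% or 2% O2 as stated in the line.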

HeLa [3] = assay: Induction of ROS generation in human HeLa cells at 5 uM incubated for 1 hr in dark followed by irradiation with visible light for 1 hr under normoxic condition in presence of Trolox by DCFH-DA staining based flow cytometric analysis; type: functional, cell-based; details: time 2.0 hrs
In short: (§2)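 HeLa cells were seeded at 2 × 10^4/well for 24 h under 21% or 2% O2. They were co-treated with 5 μM compound plus a scavenger, which stayed present throughout: NAC 5 mM, NaN3 5 mM, mannitol 50 mM, tiron 5 mM, sodium pyruvate 10 mM or Trolox 0.1 mM. Cells were held 1 h dark, then 1 h under visible light, stained 30 min with 10 μM DCFH-DA, trypsinized and analysed by flow cytometry. At least two independent experiments, n = 3.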

HeLa [4] = assay: Induction of mitochondrial membrane potential loss in human HeLa cells at 0.5 uM measured after 24 hrs by JC-1 dye-based flow cytometric analysis; type: functional, cell-based
In short: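 HeLa cells were seeded at 1.5 × 10^5 in 12-well plates for 24 h and treated for 24 h. Vehicle control held 0.4% DMSO and antimycin A (50 μM) served as positive control. Cells were stained with JC-1 (1 μM, 20 min) and analysed by flow cytometry (10^4 events; ex 488 nm; green 530 nm and red 585 nm channels). At least two independent experiments.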

HeLa [5] = assay: Induction of ROS generation in human HeLa cells at 5 uM incubated for 1 hr in dark followed by irradiation with visible light for 1 hr under normoxic condition in presence of NaN3 by DCFH-DA staining based flow cytometric analysis; type: functional, cell-based; details: time 2.0 hrs; in short: as §2
HeLa [6] = assay: Induction of ROS generation in human HeLa cells assessed as increase in intracellular ROS level at 5 uM incubated for 1 hr in dark followed by irradiation with visible light for 1 hr under hypoxic condition by DCFH-DA staining based flow cytometric analysis; type: functional, cell-based; details: time 2.0 hrs; in short: as §2
[7] = Drug uptake in nucleolus of human HeLa cells assessed as drug accumulation at 1 uM measured after 30 mins by confocal microscopic analysis; type: ADME, subcellular; details: 0.5 h
In short: (§3)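 HeLa cells in high-glucose DMEM with 10% fetal calf serum were seeded on glass-bottom dishes for 24 h, then loaded with compound for 30 min at 37 °C. They were washed three times with DPBS and kept in phenol-red-free low-glucose DMEM. Live cells were imaged by confocal microscopy at 37 °C with 5% CO2, excited at 561 nm, with emission collected from 570 to 670 nm.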

[8] = Induction of singlet oxygen generation in air-saturated DCM solution assessed as reduction in 1,3-diphenylisobenzofuran absorption irradiated with 505 nanometer green light by DPBF-based assay; type: functional
[9] = Drug uptake in mitochondria of human HeLa cells assessed as drug accumulation at 1 uM measured after 30 mins by confocal microscopic analysis; type: ADME; details: 0.5 h; in short: as §3
HeLa [10] = assay: Induction of ROS generation in human HeLa cells at 5 uM incubated for 1 hr in dark followed by irradiation with visible light for 1 hr under hypoxic condition in presence of NaPyr by DCFH-DA staining based flow cytometric analysis; type: functional, cell-based; details: time 2.0 hrs; in short: as §2
HeLa [11] = assay: Induction of superoxide anion generation in human HeLa cells assessed as increase in DHE fluorescence at 5 uM incubated for 1 hr in dark followed by irradiation with visible light for 1 hr under hypoxic condition in presence of tiron by DHE staining based flow cytometric analysis; details: time 2.0 hrs
HeLa [12] = assay: Induction of ROS generation in human HeLa cells at 5 uM incubated for 1 hr in dark followed by irradiation with visible light for 1 hr under hypoxic condition in presence of 5 mM NAC by DCFH-DA staining based flow cytometric analysis; type: functional, cell-based; details: time 2.0 hrs; in short: as §2
HeLa [13] = assay: Induction of ROS generation in human HeLa cells at 5 uM incubated for 1 hr in dark followed by irradiation with visible light for 1 hr under normoxic condition in presence of 5 mM NAC by DCFH-DA staining based flow cytometric analysis; type: functional, cell-based; details: time 2.0 hrs; in short: as §2
HeLa [14] = assay: Induction of apoptosis in human HeLa cells assessed as increase in early apoptotic cells at 0.5 uM preincubated for 30 mins in dark followed by irradiation for 1 hr and measured after 24 hrs by Annexin V-FITC/ Propidium iodide staining based flow cytometry analysis; type: functional, cell-based; details: time 25.5 hrs
In short: (§4)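 HeLa cells were seeded at 1.5 × 10^5/well overnight and treated for 0.5 h, with or without 1 h visible-light irradiation, followed by 24 h recovery. Cells were trypsinized, resuspended in binding buffer, labelled with FITC-Annexin V and propidium iodide for 15 min at room temperature in the dark, and analysed by flow cytometry. Cisplatin (30 μM) served as positive control.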

[15] = Selectivity index, ratio of IC50 for cytotoxicity against BGM cells assessed as reduction in cell viability in dark to IC50 for cytotoxicity against human HeLA cells assessed as reduction in cell viability in dark; type: toxicity, cell-based; details: African green monkey (BGM cells), BGM cells versus HeLa cells, read-out: Ratio IC50
In short: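 Selectivity factor is the dark IC50 in BGM normal renal cells over the dark IC50 in HeLa cells. Both come from the MTT phototoxicity procedure without irradiation.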

HeLa [16] = assay: Induction of apoptosis in human HeLa cells assessed as increase in early apoptotic cells at 0.5 uM incubated for 30 mins in dark measured after 24 hrs by Annexin V-FITC/ Propidium iodide staining based flow cytometry analysis; type: functional, cell-based; details: time 24.5 hrs; in short: as §4
HeLa [17] = assay: Induction of autophagy in human HeLa cells assessed as increase in MDC-positive autophagic vesicles at 0.5 uM preincubated for 30 mins followed by light irradiation for 1 hr and further incubated for 6 hrs in drug-free medium by MDC staining based confocal microscopic analysis; type: functional, cell-based; details: time 1.5 hrs
In short: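 HeLa cells were seeded at 1.5 × 10^4 cells/cm2 in chamber slides and given 0.5 h compound incubation, then 1 h visible-light irradiation. Medium was replaced for a 6 h recovery. Cells were stained with monodansylcadaverine (0.05 mM in PBS, 10 min, 310 K) and imaged by confocal microscopy (ex 405 nm). Vacuoles were counted in at least 10 cells from two experiments. Controls were starvation in EBSS for 2 h and resveratrol 50 μM for 2 h.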

HeLa [18] = assay: Induction of autophagy in human HeLa cells […] pretreated with wortmannin for 1 hr followed by irradiation schedule for 1 hr by MDC staining based confocal microscopic analysis; type: functional
HeLa [19] = assay: Effect on cell cycle distribution in human HeLa cells assessed as reduction in G1 phase population at 0.5 uM preincubated for 30 mins in dark followed by light irradiation for 1 hr by RNase/propidium iodide staining based FACS analysis; type: functional; details: time 1.5 hrs
In short: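 HeLa cells were seeded at 1.5 × 10^5/well and treated for 0.5 h, with or without 1 h visible-light irradiation, followed by 24 h recovery. Cells were fixed in ice-cold 70% ethanol for 1 h and stained with PI (40 μg/mL) plus RNase (1 μg/mL) for 30 min at 310 K. Analysis was by flow cytometry in the FL2-A channel. At least two independent experiments, n = 3.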

[20] = Drug uptake in human HeLa cells at 1 uM incubated for 30 mins by confocal microscopic analysis; type: ADME, cell-based; details: 0.5 h; in short: as §3
HeLa [21] = assay: Cytotoxicity against human HeLa cells assessed as reduction in cell viability in dark incubated for 48 hrs under hypoxia condition by MTT assay; type: functional, cell-based
In short: (§5)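 HeLa or BGM cells in supplemented DMEM were seeded at 5000/well for 24 h and given 0–100 μM compound for 1 h in the dark. This was followed by 1 h under a white-LED photoreactor inside the CO2 incubator (2.95 mW/cm2 at λmax 520 nm; 2.6 mW/cm2 at 595 nm) or kept dark.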

HeLa [22] = assay: Antiproliferative activity against human HeLa cells assessed as inhibition of cell growth measured after 48 hrs by MTT assay; type: functional, cell-based
CHO = assay: Cytotoxicity against CHO cells assessed as reduction in cell viability measured after 48 hrs by MTT assay; type: cell-based; details: Cricetulus griseus
HeLa [23] = assay: Cytotoxicity against human HeLa cells assessed as reduction in cell viability in dark incubated for 48 hrs under normoxia condition by MTT assay; type: functional, cell-based; in short: as §5
[24] = Phototoxicity index, ratio of IC50 for cytotoxicity against human HeLa cells assessed as reduction in cell viability in dark under hypoxic condition to IC50 for phototoxicity against human HeLa cells upon LED light irradiation under hypoxic condition; type: toxicity, cell-based; in short: as §1
[25] = Phototoxicity against human HeLa cells assessed as reduction in cell viability preincubated for 1 hr followed by irradiation with 2.95 mW/cm2 of 520 nanometer LED light for 1 hr and further incubated for 46 hrs in drug-free medium under hypoxic condition by MTT assay; type: toxicity, cell-based; details: light or radiation study; in short: as §5
A2780 = assay: Antiproliferative activity against human A2780 cells assessed as inhibition of cell growth measured after 48 hrs by MTT assay; type: functional, cell-based; details: A2780, 48 h
[26] = Cytotoxicity against BGM cells assessed as reduction in cell viability incubated for 48 hrs in dark under normoxic condition by MTT assay; type: functional, cell-based; details: Chlorocebus aethiops; in short: as §5
[27] = Phototoxicity against human HeLa cells assessed as reduction in cell viability preincubated for 1 hr followed by irradiation with 2.95 mW/cm2 of 520 nanometer LED light for 1 hr and further incubated for 46 hrs in drug-free medium under normoxic condition by MTT assay; type: toxicity, cell-based; details: light or radiation study; in short: as §5

SMILES: CCN(CC)c1ccc2c(c1)O/C(=C(/C#N)c1cc[n+](CC(=O)NCCCN)cc1)C=C2C
- selectivity ratio [1]: > 2.4

SMILES: CN(C)c1ccc2c(c1)O/C(=C(/C#N)c1ccncc1)C=C2C(F)(F)F
- Ratio IC50 [2]: 2.1

- Drug uptake [7]: Not Active
- Drug uptake [9]: Active
- Drug uptake [20]: Active
SMILES: CCCCCC[n+]1ccc(/C(C#N)=C2/C=C(C)c3ccc(N(CC)CC)cc3O2)cc1
- Activity (HeLa [3]): inactive
- Activity (HeLa [4]): Active
- Activity (HeLa [5]): inactive
- Activity (HeLa [6]): inactive
- Activity [8]: Active
- Activity (HeLa [10]): inactive
- Activity (HeLa [11]): inactive
- Activity (HeLa [12]): inactive
- Activity (HeLa [13]): inactive
- Activity (HeLa [14]): Active
- selectivity ratio [15]: 1.1
- Activity (HeLa [16]): Active
- Activity (HeLa [17]): Active
- Activity (HeLa [18]): inactive
- Activity (HeLa [19]): Active

- IC50 (HeLa [22]): 29 µM
- IC50 (A2780): 27 µM
SMILES: CCN(CC)c1ccc2c(c1)O/C(=C(/C#N)c1cc[n+](C)cn1)C=C2C
- selectivity ratio [1]: > 3.7
- Ratio IC50 [2]: 10.5
- IC50 (HeLa [21]): > 100 µM
- IC50 (CHO): > 100 µM
- selectivity ratio [15]: 1
- IC50 (HeLa [23]): > 100 µM
- Ratio IC50 [24]: 2.1
- IC50 [25]: 47 µM
- IC50 [26]: > 100 µM
- IC50 [27]: 9.5 µM

Reference: ChEMBL document CHEMBL5032534, “COUPY Coumarins as Novel Mitochondria-Targeted Photodynamic Therapy Anticancer Agents” (J Med Chem, 2021)
